Measured values: ChEMBL document CHEMBL1125275, “2-[(arylmethyl) amino]-2-methyl-1,3-propanediol DNA intercalators. An examination of the effects of aromatic ring variation on antitumor activity and DNA binding” (J Med Chem, 1991)
Calls of active or inactive are those of the source. No cut-off for these calls is given here.

What was measured:
Mus musculus [1] = species: Mus musculus; assay: Percent increase in life span (% ILS) was tested at optimal dose.; assay type: functional
Procedure, shortened: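 In vivo murine P388 lymphocytic leukemia screen; antitumor effect read as percent increase in life span (% ILS).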

Mus musculus [2] = species: Mus musculus; assay: Number of animals survived after 30 days of treatment; 0/6.; assay type: functional
P388 [3] = assay: Lethal dose in murine lymphocytic leukemia P388 cells; assay type: functional, Mus musculus
P388 [4] = assay: Antitumor activity in murine lymphocytic leukemia P388 cells; assay type: functional, Mus musculus
Procedure, shortened: (§1)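 Preliminary in vivo antitumor screen in mice bearing murine lymphocytic leukemia P388. The read-out is percent increase in life span (% ILS). Highest nontoxic doses used in the assay are reported in parentheses.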

Mus musculus [5] = species: Mus musculus; assay: Percent increase in life span (% ILS) was tested at optimal dose; I indicates inactive; assay type: functional, organism-based; procedure, shortened: as §1
P388 [6] = assay: The compound tested for the highest non-toxic dose in murine lymphocytic leukemia P388.; assay type: functional, Mus musculus
Procedure, shortened: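 In vivo murine P388 lymphocytic leukemia screen; the value reported is the highest nontoxic dose used in the assay.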

Mus musculus [7] = species: Mus musculus; assay: Number of animals survived after 30 days; 2/6; assay type: functional
Mus musculus [8] = species: Mus musculus; assay: Number of animals survived after 60 days; 0/6; assay type: functional
Mus musculus [9] = species: Mus musculus; assay: Number of animals survived after 30 days; 6/8; assay type: functional
Mus musculus [10] = species: Mus musculus; assay: Number of animals survived after 60 days; 3/6; assay type: functional
Mus musculus [11] = species: Mus musculus; assay: Number of animals survived after 30 days; assay type: functional
P388 [12] = assay: The compound tested for the lethal dose in murine lymphocytic leukemia P388.; assay type: ADME; settings: mouse
Mus musculus [13] = species: Mus musculus; assay: Number of animals survived after 30 days; 1/6; assay type: functional
Mus musculus [14] = species: Mus musculus; assay: Number of animals survived after 30 days; 4/6; assay type: functional
Mus musculus [15] = species: Mus musculus; assay: Number of animals survived after 30 days; 3/6; assay type: functional

Row | Compound | ILS (Mus musculus [1]) | No. of animals survived (Mus musculus [2]) | LD20 (P388 [3]) | Optimal dose (P388 [4]) | ILS (Mus musculus [5]) | Highest non-toxic dose (P388 [6]) | other results
1 | CC(CO)(CO)NCc1ccc2c3cccc4cccc(c5cccc1c52)c43.Cl | 100% | 0 | 425 mg/kg | 350 mg/kg |  |  | 
2 | CCCCCCCCCCCCNC(C)(CO)CO.Cl |  |  |  | 75 mg/kg | inactive | 75 mg/kg | 
3 | CC(CO)(CO)NCc1ccc2ccc3cccc4ccc1c2c34.Cl | 120% | 0 | 275 mg/kg | 260 mg/kg |  |  | 
4 | CC(CO)(CO)NCc1cccc2ccc3ccccc3c12.Cl |  |  |  | 269 mg/kg | inactive | 269 mg/kg | 
5 | CC(CO)(CO)NCc1c2ccccc2cc2c1ccc1ccccc12 | 180% |  | 220 mg/kg | 180 mg/kg |  |  | No. of animals survived (Mus musculus [7]): 2; No. of animals survived (Mus musculus [8]): 0
6 | CC(CO)(CO)NCc1cc2cccc3ccc4cccc1c4c32.Cl | 45% | 0 | 40 mg/kg | 40 mg/kg |  |  | 
7 | CC(CO)(CO)NCc1ccc2c(ccc3ccccc32)c1.Cl | 33% | 0 | 175 mg/kg | 200 mg/kg |  |  | 
8 | CC(CO)(CO)NCc1ccc2cc3ccccc3cc2c1.Cl |  |  |  | 250 mg/kg | inactive | 250 mg/kg | 
9 | CC(CO)(CO)NCc1cccc2c1ccc1ccccc12.Cl | 65% | 0 | 225 mg/kg | 230 mg/kg |  |  | 
10 | CC(CO)(CO)NCc1cccc2ccccc12.Cl |  |  |  | 180 mg/kg | inactive | 180 mg/kg | 
11 | CC(CO)(CO)NCc1cccc2c3ccccc3c3ccccc3c12.Cl | 25% | 0 | 165 mg/kg | 155 mg/kg |  |  | 
12 | CC(CO)(CO)NCc1cc2c3c(ccc4c3c1CCC4)CCC2.Cl |  |  |  | 151 mg/kg | inactive | 151 mg/kg | 
13 | CC(CO)(CO)NCc1cc2ccc3ccccc3c2c2ccccc12 | 42% | 0 | 15 mg/kg | 7.5 mg/kg |  |  | 
14 | CC(CO)(CO)NCc1cc2c3ccccc3ccc2c2ccccc12 [CRISNATOL] | 215% |  | 120 mg/kg | 120 mg/kg |  |  | No. of animals survived (Mus musculus [9]): 6; No. of animals survived (Mus musculus [10]): 3
15 | CC(CO)(CO)NCc1c2ccccc2cc2ccccc12.Cl | 30% | 0 | 150 mg/kg | 150 mg/kg |  |  | 
16 | CC(CO)(CO)NCc1cccc2cc3ccccc3cc12.Cl | 125% | 0 | 110 mg/kg | 120 mg/kg |  |  | 
17 | CC(CO)(CO)NCc1ccc2c3c(cccc13)-c1ccccc1-2.Cl | 190% |  |  | 105 mg/kg |  |  | No. of animals survived (Mus musculus [11]): 5; No. of animals survived (Mus musculus [10]): 3; LD20 (P388 [12]): 110 mg/kg
18 | CC(CO)(CO)NCc1cccc2ccc3c4ccccc4ccc3c12 | 120% |  | 225 mg/kg | 225 mg/kg |  |  | No. of animals survived (Mus musculus [13]): 1; No. of animals survived (Mus musculus [8]): 0
19 | CC(CO)(CO)NCc1c2ccccc2c2ccc3cccc4ccc1c2c43 | 100% | 0 | 123 mg/kg | 100 mg/kg |  |  | 
20 | CC(CO)(CO)NCc1ccc2ccc3ccccc3c2c1.Cl | 20% | 0 | 250 mg/kg | 225 mg/kg |  |  | 

Row | Compound | ILS (Mus musculus [1]) | No. of animals survived (Mus musculus [2]) | LD20 (P388 [3]) | Optimal dose (P388 [4]) | ILS (Mus musculus [5]) | Highest non-toxic dose (P388 [6]) | other results
21 | CC(CO)(CO)NCc1ccc2c3c1ccc1cccc(c13)C2 | 45% | 0 | 300 mg/kg | 270 mg/kg |  |  | 
22 | CC(CO)(CO)NCc1c2c3c(cccc3c3ccccc13)C=C2 | 225% |  | 125 mg/kg | 110 mg/kg |  |  | No. of animals survived (Mus musculus [14]): 4; No. of animals survived (Mus musculus [8]): 0
23 | CC(CO)(CO)NCc1ccccc1.Cl |  |  |  | 350 mg/kg | inactive | 350 mg/kg | 
24 | CC(CO)(CO)NCc1ccc2c(c1)-c1cccc3cccc-2c13.Cl |  |  |  | 150 mg/kg | inactive | 166 mg/kg | 
25 | CC(CO)(CO)NCc1cc2c3c(cccc3c1)-c1ccccc1-2.Cl | 105% | 0 |  | 160 mg/kg |  |  | LD20 (P388 [12]): 160 mg/kg
26 | CC(CO)(CO)NCc1ccc2ccc3c4ccccc4ccc3c2c1 | 20% | 0 | 110 mg/kg | 110 mg/kg |  |  | 
27 | CC(CO)(CO)NCc1ccc2c(ccc3cc4ccccc4cc32)c1 | 20% | 0 | 200 mg/kg | 200 mg/kg |  |  | 
28 | CC(CO)(CO)NCc1ccc2c(c1)Cc1ccccc1-2.Cl |  |  |  | 225 mg/kg | inactive | 225 mg/kg | 
29 | CC(CO)(CO)NCc1ccc2c(ccc3c4ccccc4ccc23)c1 |  |  | 450 mg/kg | 450 mg/kg | inactive |  | 
30 | CC(CO)(CO)NCc1ccc(-c2ccccc2)c2ccccc12.Cl |  |  |  | 175 mg/kg | inactive | 175 mg/kg | 
31 | CC(CO)(CO)NCc1ccc(-c2ccccc2)cc1.Cl |  |  |  | 283 mg/kg | inactive | 283 mg/kg | 
32 | CC(CO)(CO)NCc1c2ccccc2cc2cc3ccccc3cc12 | 165% |  | 60 mg/kg | 60 mg/kg |  |  | No. of animals survived (Mus musculus [7]): 2; No. of animals survived (Mus musculus [8]): 0
33 | CC(CO)(CO)NCc1ccc2ccccc2c1.Cl |  |  |  | 240 mg/kg | inactive | 240 mg/kg | 
34 | CC(CO)(CO)NCc1cc2ccccc2c2ccccc12.Cl | 60% | 0 | 125 mg/kg | 150 mg/kg |  |  | 
35 | CC(CO)(CO)NCc1ccc2c3ccccc3c3ccccc3c2c1.Cl | 100% | 0 | 85 mg/kg | 85 mg/kg |  |  | 
36 | CC(CO)(CO)NCc1ccc2cccc3c2c1-c1ccccc1-3.Cl | 100% | 0 |  | 140 mg/kg |  |  | LD20 (P388 [12]): 140 mg/kg
37 | CC(CO)(CO)NCc1cccc2c1-c1cccc3cccc-2c13.Cl | 142% | 0 |  | 100 mg/kg |  |  | LD20 (P388 [12]): 123 mg/kg
38 | CC(CO)(CO)NCc1c2c(cc3ccccc13)Cc1ccccc1-2 | 210% |  |  | 250 mg/kg |  | 250 mg/kg | No. of animals survived (Mus musculus [15]): 3; No. of animals survived (Mus musculus [8]): 0
39 | CC(CO)(CO)NCc1c2c3c(cccc3c3ccccc13)CC2 | 200% |  | 70 mg/kg | 60 mg/kg |  |  | No. of animals survived (Mus musculus [15]): 3; No. of animals survived (Mus musculus [8]): 0
